CXCR6 block – CXCR6 receptor inhibitors, primary screen, cell-based, beta-arrestin, luminescence, CHO-K1 PathHunter, 1536-well; actives 0.36% (n = 360,000); inhibition, % at 20 µM; C-X-C chemokine receptor type 6 (Homo sapiens), O00574; in the data active = inhibition above about 34%, passing the limit was not always enough;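 also: antagonist mode with CXCL16 agonist at 10 nM final; 0% = 10 nM CXCL16 with DMSO and 100% = unstimulated wells without agonist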
Target sequence (O00574 whole entry, looked up): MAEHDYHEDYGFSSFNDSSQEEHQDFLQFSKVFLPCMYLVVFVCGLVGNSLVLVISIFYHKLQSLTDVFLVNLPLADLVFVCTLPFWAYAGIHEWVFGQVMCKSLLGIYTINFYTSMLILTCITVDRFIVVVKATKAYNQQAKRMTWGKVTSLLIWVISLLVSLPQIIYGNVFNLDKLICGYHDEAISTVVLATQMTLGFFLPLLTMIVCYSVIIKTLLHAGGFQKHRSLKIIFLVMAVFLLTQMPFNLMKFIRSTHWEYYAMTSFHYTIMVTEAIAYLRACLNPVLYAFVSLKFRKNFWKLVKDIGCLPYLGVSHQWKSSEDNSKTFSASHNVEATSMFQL
CCR6 antagonist – CCR6 receptor antagonists, primary screen, cell-based, CHO-K1, luminescence, beta-arrestin, uHTS. inhibition, % at 20 µM. actives 0.49% (n = 340,000). C-C chemokine receptor type 6 (Homo sapiens), P51684. AID 493098, 2011. CHO-K1 CCR6 PathHunter beta-arrestin, CCL20-stimulated;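 active = compounds whose inhibition of the agonist-driven luminescence signal at 20 µM reaches about 50%, limit read from the data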;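 also: cells stimulated with CCL20 at 14 nM final; plate controls were DMSO with CCL20 for no effect and DMSO without agonist for full effect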
APJ antagonist – antagonists of human apelin receptor APJ, primary screen, CHO-K1 cells, beta-arrestin complementation, luminescence; P35414; actives 0.32% (n = 330,000); inhibition, % at 20 µM;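 active = inhibition above about 40% at 20 µM, limit read from the data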;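 also: cells challenged with 10 nM apelin-13 agonist together with compound; plate controls were apelin-13 plus DMSO wells for no effect and DMSO wells lacking apelin-13 for full effect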
APOBEC3G inh – APOBEC3G DNA deaminase inhibitors, primary screen, biochemical, fluorescence, single-stranded DNA substrate, uHTS; recombinant A3G, ssDNA deamination FAM/TAMRA fluorescence; actives 0.28% (n = 330,000); AID 493012, 2011; inhibition, % at 20 µM;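 active = inhibition of at least 40% at 20 µM, with no more than 30% in the related APOBEC3A deaminase screen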;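 also: plate controls were DMSO wells with A3G for no effect and wells lacking A3G enzyme for full effect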
Target sequence (Q9HC16 whole entry, looked up): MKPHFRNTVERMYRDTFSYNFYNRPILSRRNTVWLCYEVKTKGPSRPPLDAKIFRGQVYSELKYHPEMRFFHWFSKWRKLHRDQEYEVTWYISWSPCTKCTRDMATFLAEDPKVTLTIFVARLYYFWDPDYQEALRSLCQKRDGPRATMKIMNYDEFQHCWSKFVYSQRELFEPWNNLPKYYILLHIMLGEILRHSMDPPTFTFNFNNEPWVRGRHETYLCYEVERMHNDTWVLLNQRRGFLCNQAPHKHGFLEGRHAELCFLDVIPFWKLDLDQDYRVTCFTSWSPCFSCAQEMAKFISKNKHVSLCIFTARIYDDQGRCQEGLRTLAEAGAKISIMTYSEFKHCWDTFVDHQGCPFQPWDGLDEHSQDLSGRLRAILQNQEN
APJ ag – agonists of human apelin receptor APJ, primary screen, CHO-K1 cells, PathHunter beta-arrestin, luminescence | 0% DMSO wells, 100% apelin | P35414 | actives 0.11% (n = 330,000) | activation, % at 20 µM;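 active = activation more than six SD over the plate average, tested at 20 µM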;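 also: 0% = DMSO alone and 100% = apelin-13 at 10 nM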
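Material: engineered CHO-K1 APJ arrestin reporter cells; amount: 1000 CHO-K1 reporter cells seeded per well; incubation: compound stimulation 90 min at 25 °C, detection 60 min; signal: luminescent beta-gal fragment complementation, chemiluminescent substrate; read-out basis: APJ agonist activity; controls: DMSO-only wells as negative, 10 nM Apelin-13 as positive control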
APOBEC3A inh – APOBEC3A ssDNA deaminase inhibitors, primary screen, selectivity assay for APOBEC3G inhibitor project, biochemical, FAM/TAMRA oligo cleavage fluorescence; DNA dC->dU-editing enzyme APOBEC-3A (Homo sapiens), P31941; recombinant A3A, FAM/TAMRA ssDNA deamination fluorescence; inhibition, % at 20 µM; actives 0.41% (n = 330,000); AID 493011, 2011;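 active = at least 40% inhibition at 20 µM here, with at most 30% in a related deaminase screen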;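 also: plate controls were A3A with DMSO for no effect and wells lacking A3A enzyme for full effect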
Starred values were filed as active, the others as inactive; nt = no result shown; ! = a repeat was not active. Compounds with a hit are over-represented: about 1.4% of the library has one in this group of screens.

SMILES | CXCR6 block | CCR6 antagonist | APJ antagonist | APOBEC3G inh | APJ ag | APOBEC3A inh
CCN(CC)c1ccc2c(c1)oc(=O)c1c(Cl)cc(=O)oc12 | 60.2* | 47.3 | 31.3 | -5.4 | 0.0 | -0.1
CC1(C)Cc2c(C#N)c(SCCO)nc(N3CCOCC3)c2CO1 | -5.1 | -2.1 | 6.5 | -6.1 | -1.2 | -1.4
Cc1[nH]c2ccccc2c1/C=C(\C#N)C(=O)NC1CC1 | 5.9 | -10.4 | -8.5 | 3.5 | -2.9 | 1.8
C#CCOCCOCCOCCNc1nc(N2CCN(C(=O)CCCCCCCCCCNC(=O)[C@H]([C@@H](C)CC)n3cc(CCCCN=C(N)N)nn3)CC2)nc(N2CCN(C(=O)CCCCCCCCCCNC(=O)[C@H]([C@@H](C)CC)n3cc(CCCCN=C(N)N)nn3)CC2)n1 | nt | nt | 26.6 | -3.0 | 70.8* | 0.6
CCOc1ccc(N=Nc2ccc(O)c3ncccc23)cc1 | -2.2 | 28.2 | 24.9 | 6.7 | -8.5 | 5.0
COc1ccccc1NS(=O)(=O)c1cccc(C(=O)NNC(=O)C(C)NC(=O)c2ccco2)c1 (stereo unspecified) | 5.0 | -9.2 | 1.7 | -3.2 | -1.9 | -0.4
O=C(O)c1ccc(N=Nc2c(O)[nH]c3ccc(Br)cc23)cc1 | 11.5 | 19.8 | 24.6 | -2.9 | -6.2 | 4.2
O=C(c1ccc(Cl)c(S(=O)(=O)N2CCOCC2)c1)N1CCCC1 | 6.5 | 3.9 | 11.5 | -4.0 | -1.9 | 0.7
CN(C)S(=O)(=O)c1cccc(NC(=O)CSc2nnnn2-c2ccccc2)c1 | 4.2 | 5.6 | -8.3 | -5.7 | 2.5 | -5.4
CC1=NOC(=O)/C1=C\c1ccc(-c2ccc(Br)cc2)o1 | 41.4* | 76.1* | nt | nt | nt | nt
COC(=O)CN(c1ccc(OC)cc1OC)S(=O)(=O)c1ccccc1[N+](=O)[O-] | 5.9 | 13.7 | 7.0 | -7.4 | -3.6 | -2.0
CC1=C(C)/C(=N\OS(=O)(=O)c2ccc(C)cc2)C=CC1=O | 54.6* | 76.3* | nt | nt | nt | nt
CC/C(=C\C1CCCCC1)C(NP(=O)(c1ccccc1)c1ccccc1)c1ccccc1 (stereo unspecified) | 43.7* | 35.0 | 20.7 | -9.4 | -1.8 | -5.8
CC[C@]12C(=O)N(C)C[C@H]([C@@H]3C(=O)N(Cc4ccccc4)C(=O)[C@@H]31)N2C(=O)c1ccc(C(F)(F)F)cc1 | nt | 1.2 | nt | nt | nt | nt
O=C(N/N=C/c1cccc2nccnc12)c1ccccc1O | 39.6 | 65.8* | 34.3 | -7.4 | -9.6 | -10.6
CC(=O)N(C1CC(C)C(C#N)(C#N)C1(C#N)C#N)N(C)C (stereo unspecified) | 34.0 | 77.6* | 15.2 | -13.6 | -2.5 | 1.3
COc1ccc(CCNC(=O)C2CCN(C(=O)c3ccccc3)CC2)cc1 | nt | 57.0* | 5.3 | -11.1 | -3.0 | -5.7
O=C(NC(=S)Nc1ccccc1)c1cc(-c2ccccc2)nc2ccccc12 | 28.7 | 55.2* | 34.6 | 0.3 | -5.6 | 0.5
CC1(C(=O)NCc2ccc(F)c(F)c2)Cc2c(-c3ccccc3)ccnc2O1 (stereo unspecified) | -5.8 | nt | nt | nt | nt | nt
CNCc1ccccc1Sc1cc(O)ccc1O | 39.6 | 83.8* | -54.0 | 6.9 | 4.3 | 0.4
CCCCCCc1cc2cc(C(=O)Nc3ccccc3OC)c(=O)oc2cc1O | -75.0 | -49.6 | -38.2 | -6.4 | 6.8 | -1.0
CCC(C)C(=O)C(=O)N1CCC(n2nccc2NC(=O)CCOc2ccccc2)CC1 (stereo unspecified) | -6.7 | nt | nt | nt | nt | nt
Cn1cc(/C=C2\SC(=O)NC2=S)c2ccccc21 | 36.5 | 53.1* | 28.6 | -6.8 | -4.5 | -0.5
CCCCCCc1cc2cc(-c3nnc(-c4ccccc4OC)o3)c(=O)oc2cc1O | -71.8 | -89.6 | -76.1 | -289.2 | -2.3 | -198.4
CC(C)(C)c1ccc(OCC(=O)NNC(=S)NC(=O)c2ccco2)c(Br)c1 | 24.5 | 55.6* | 29.5 | 3.0 | -10.0 | -6.2
SMILES | CXCR6 block | CCR6 antagonist | APJ antagonist | APOBEC3G inh | APJ ag | APOBEC3A inh
COc1ccc(S(=O)(=O)/N=C2/C=CC(=O)C(C)=C2C)cc1 | 12.0 | 12.7 | -14.2 | -10.3 | -0.8 | -5.0
CC(C)N1CC=C2C(C#N)=C(N)C(C#N)(C#N)C(c3ccccc3)C2C1 (stereo unspecified) | 8.5 | 8.9 | nt | nt | nt | nt
Cc1ccc(Oc2cc(NN3CCCCC3)c([N+](=O)[O-])cc2[N+](=O)[O-])c(Cl)c1 | 7.0 | 11.6 | 7.9 | 2.9 | -3.3 | 2.3
COc1ccc(NC(=S)NC(NC(=O)c2ccc(Cl)cc2Cl)C(Cl)(Cl)Cl)c([N+](=O)[O-])c1 (stereo unspecified) | 33.3* | 35.7 | 10.2 | 0.3 | -4.5 | -0.1
O=C(COc1cc2oc(=O)c3c(c2cc1Cl)CCC3)NCc1ccncc1 | 1.7 | 9.9 | 24.2 | -6.3 | -3.8 | -5.8
Cc1ccc(C(c2cc(Cl)c3cccnc3c2O)N2CCN(C)CC2)cc1 (stereo unspecified) | 33.0 | 56.9* | 30.3 | -10.3 | -2.9 | 5.1
Cn1c(=O)c(=O)n(C)c2cc(S(=O)(=O)NCCOc3ccccc3Cl)ccc21 | 4.0 | 11.4 | 40.2* | -3.8 | -4.4 | 0.7
O=C(C(=Cc1ccc(F)cc1)c1ccccc1)c1ccc(O)cc1 | 0.3 | 12.5 | nt | nt | nt | nt
COC(=O)C1=C(C)N(Cc2ccccc2)C(=NCc2ccc(OC)cc2)N[C@H]1c1cccc(F)c1 | -4.2 | -1.1 | 9.4 | 37.3 | 12.3 | 69.8
CCCCCNC(=O)CCCCn1c(=O)[nH]c2cc(OCC)c(OCC)cc2c1=O | -3.2 | 4.9 | 4.7 | 1.0 | 1.6 | 3.3
O=[N+]([O-])c1cc(Cl)cc(/C=N/n2cnnc2)c1O | 31.5* | 36.2 | 4.4 | -8.7 | 1.2 | -3.4
COc1ccccc1C(=O)N/C(N)=N/c1nc2ccccc2o1 | 25.5 | 75.4* | 18.8 | 0.9 | -8.8 | 4.9
O=C(NCCCN1CCCC(O)C1)c1cc(COc2ccc(F)cc2F)on1 (stereo unspecified) | -2.8 | -2.5 | 2.0 | -5.7 | 11.9 | -5.1
C#CCOCCOCCOCCNc1nc(N2CCN(C(=O)CCCCCCCCCCNC(=O)[C@H]([C@@H](C)CC)n3cc(CCCCCN)nn3)CC2)nc(N2CCN(C(=O)CCCCCCCCCCNC(=O)[C@H](CO)n3cc(CCCCCN)nn3)CC2)n1 | -1.8 | -11.7 | 25.8 | 20.4 | -0.4 | -0.6
COc1ccc(/C=C/C2=NNC(=O)CC2)cc1 | 3.1 | 76.6* | -30.6 | -4.0 | -1.7 | 3.8

Screening data (PubChem)
